Assay outcomes from PubChem BioAssay.
KCNK9 inh = KCNK9 potassium channel inhibitors, primary screen, HEK293 cells, thallium flux; Potassium channel subfamily K member 9 (Homo sapiens), Q9NPC2; FluxOR thallium flux fluorescence; hits give low values; B-score at 10 µM; actives 1.2% (n = 310,000); AID 488922, 2010;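 active = ratio B-score over 3 SD below the library mean, with starting fluorescence within 5 SD of its mean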;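 also: negative B-score means less thallium flux so channel inhibition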
KCNQ1 block = inhibitors of human KCNQ1 channel, primary screen, cell-based, thallium flux, high-throughput | Potassium voltage-gated channel subfamily KQT member 1 (Homo sapiens), P51787 | CHO-K1 KCNQ1, FluxOR thallium flux fluorescence; hits give high values | B-score at 10 µM | actives 1.3% (n = 310,000) | AID 2642, 2010;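 active = compounds whose thallium flux B-score, printed positive for inhibition, exceeds three library SD while starting fluorescence stays within three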;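 also: channel opened by potassium depolarization with thallium stimulus after 20 min compound exposure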
KCNQ1 pot = potentiators or activators of KCNQ1 channel, primary screen, cell-based, thallium flux, high-throughput; Potassium voltage-gated channel subfamily KQT member 1 (Homo sapiens), P51787; CHO-K1 KCNQ1, thallium flux FluxOR fluorescence; hits give high values; B-score at 10 µM; actives 0.35% (n = 310,000); AID 2648, 2010;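 active = fluorescence ratio B-score, a plate-corrected score, at least three library SD, with initial intensity B-score within 5 SD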
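System: CHO-K1 cells stably expressing KCNQ1 / Medium: assay buffer for compound exposure, DMSO matched across wells / Reagent: thallium- and potassium-containing depolarizing buffer / Compound: one concentration, matched DMSO / Incubation: 20 min compound pretreatment at room temperature / Measured by: kinetic FluxOR fluorescence, 10 s baseline plus 110 s post-stimulus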
KCNK3 block = human KCNK3 channel inhibitors, primary screen, CHO cells, FluxOR thallium flux, B-score; Potassium channel subfamily K member 3 (Homo sapiens), O14649; FluxOR fluorescence; hits give low values; B-score at 10 µM; actives 0.84% (n = 340,000);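 active = B-score under library mean minus 4 SD, starting fluorescence ratio at most library mean plus 5 SD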;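 also: more negative B-score means stronger inhibition of thallium flux through KCNK3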
Target sequence (O14649 whole entry, looked up): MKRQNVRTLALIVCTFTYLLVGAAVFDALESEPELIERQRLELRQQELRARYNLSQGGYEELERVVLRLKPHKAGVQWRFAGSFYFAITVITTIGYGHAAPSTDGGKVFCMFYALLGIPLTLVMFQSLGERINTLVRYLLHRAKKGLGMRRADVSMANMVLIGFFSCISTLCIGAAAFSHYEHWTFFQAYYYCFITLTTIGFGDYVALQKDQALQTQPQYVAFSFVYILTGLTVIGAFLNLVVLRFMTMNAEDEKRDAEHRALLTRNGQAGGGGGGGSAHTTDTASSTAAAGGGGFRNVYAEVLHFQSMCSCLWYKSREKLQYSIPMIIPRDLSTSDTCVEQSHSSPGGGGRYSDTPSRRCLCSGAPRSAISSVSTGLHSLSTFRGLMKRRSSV
Cl transport mod = KCC2 cotransporter modulators, thallium flux, primary screen, cell-based, HEK293 KCC2, FluoZin-2 fluorescence, MLSMR | actives 2.2% (n = 190,000) | B-score of Tl+ flux slope (higher = more flux/activation; lower = inhibition) at 10 µM | KCC2 cells, thallium flux FluoZin-2 fluorescence | AID 1456, 2008;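 active = thallium flux slope and its plate-corrected score both differing from the plate sample mean at a set confidence after two filtering rounds, in either direction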;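 also: slope of fluorescence scaled to starting intensity during 10 to 20 s after thallium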
hERG rescue = hERG rescue from dofetilide block, primary screen, cell-based, CHO-hERG, FluxOR thallium flux, dofetilide IC70 | Voltage-gated inwardly rectifying potassium channel KCNH2 (Homo sapiens), Q12809 | dofetilide IC70 present | activation (rescue from dofetilide block), less the hit threshold, % at 10 µM | actives 0.51% (n = 310,000) | AID 1511, 2009;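 active = activation above the mean of controls blocked by dofetilide plus 5 SD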;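 also: thallium influx through hERG after potassium depolarization seen as dye fluorescence rise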
KCC2 sec1 = KCC2 modulators in sodium-free buffer, confirmation, cell-based, HEK293 KCC2, thallium flux, secondary assay | AID 1713, 2009 | shares compounds with Cl transport mod | normalised thallium flux (F/F0 slope) at 10 µM | actives 15% (n = 3,700) | FluoZin2 fluorescence; hits give high values;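 active = thallium flux slope above the same plate's solvent-only control mean plus 3 SD; inconclusive = the two replicate wells disagree; inactive = no significant difference from solvent-only control wells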
KCC2 bumet counter = thallium flux persisting under bumetanide in KCC2 cells, confirmation, counter-screen for KCC2 modulator project, cell-based, HEK293 KCC2, FluoZin2, secondary assay 3. shares compounds with Cl transport mod. HEK293-KCC2 + bumetanide/ouabain; hits give high values. normalized thallium flux at 10 µM. actives 49% (n = 3,700). AID 1714, 2009;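 active = thallium entry rate above the same plate's blocked-transporter control wells by more than 3 SD; inconclusive = the two repeat wells disagree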;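 also: raw slope of fluorescence over initial fluorescence between 10 and 20 s after thallium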
KCC2 secondary2 = KCC2 modulators without ouabain present, confirmation, cell-based, HEK293 KCC2, thallium flux, FluoZin2, secondary assay 2; AID 1715, 2009; normalized thallium flux at 10 µM; shares compounds with Cl transport mod; actives 23% (n = 3,700); thallium flux FluoZin2 fluorescence; actives lie on both sides; F/F0 rise rate, 10–20 s post-thallium;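 active = thallium flux slope more than 3 SD above or below the plate's solvent-only control mean, mostly below; inconclusive = the two repeat wells disagreed; inactive = no significant shift from solvent-only controls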;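 also: raw slope with 0.1% DMSO as baseline and bumetanide as block control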
HEK counter1 = thallium flux modulation in parental HEK cells, confirmation, counter-screen for KCC2 modulator project, cell-based, counterscreen 1 | thallium flux rate (normalised fluorescence) at 10 µM | HEK293 parental cells, thallium flux FluoZin2, ouabain; baseline-ratio fluorescence slope, 10–20 s after thallium | shares compounds with Cl transport mod | actives 46% (n = 3,700);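 active = thallium flux rate significantly above the same plate's solvent-only control wells, beyond their mean plus 3 SD; inconclusive = the two replicate wells gave conflicting results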
KCC2 ouabain = KCC2 inhibitors and activators, ouabain retest, confirmation, HEK-KCC2 cells; shares compounds with Cl transport mod; HEK293-KCC2, thallium flux FluoZin2 fluorescence; bidirectional: low = inhibitor, high = activator; raw Tl+ flux slope (below DMSO = inhibition, above = activation) at 10 µM; actives 48% (n = 3,700);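 active = thallium flux slope beyond 3 SD from same-plate DMSO control mean in most replicates, usually higher, sometimes lower; inconclusive = repeat tests gave conflicting results; inactive = no significant difference from controls in most replicates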;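 also: slope of initial-normalized fluorescence between seconds 10 and 20 after thallium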
HEK293 Tl flux2 = native HEK Tl+ uptake effects, second counter-screen – HEK cells, counterscreen 2, counter-screen for KCC2 modulator project, confirmation; shares compounds with Cl transport mod; HEK293 parental, thallium flux FluoZin-2 fluorescence slope; thallium flux slope at 10 µM; actives 33% (n = 3,700);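 active = thallium flux slope above the same plate's solvent-control mean plus 3 SD in both duplicate wells; inconclusive = duplicate wells that disagreed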;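 also: run without ouabain in cells lacking the KCC2 cotransporter; slope of fluorescence scaled to its starting value between 10 and 20 s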
* hit, by the source's call; i = inactive; ? = inconclusive; nt = no result given. This is a sample that favours compounds with a hit; in the whole collection about 4.1% have one here.

SMILES | KCNK9 inh | KCNQ1 block | KCNQ1 pot | KCNK3 block | Cl transport mod | hERG rescue | KCC2 sec1 | KCC2 bumet counter | KCC2 secondary2 | HEK counter1 | KCC2 ouabain | HEK293 Tl flux2
CCOc1ccc(NC(=O)CSc2nc3ccccc3nc2N2CC(C)OC(C)C2)cc1 (stereo not drawn) | i | i | i | i | nt | -7 | nt | nt | nt | nt | nt | nt
S=C(Nc1ccc2nsnc2c1)NC1CCCCC1 | i | i | i | i | 0.16 | -13 | nt | nt | nt | nt | nt | nt
CC(C)CSC1=NSC2=NC(=O)/C(=C\c3cccs3)C(=N)N12 | i | i | 8* | i | 42* | -1 | 0.0097* | 0.089* | 0.066* | 0.067* | 0.075* | 0.045*
NC(=O)SCC(=O)Nc1ccc(Cl)cc1 | i | i | i | i | 0.8 | -7 | nt | nt | nt | nt | nt | nt
Cc1ccc(C(=O)NCC(=O)Nc2ccc(C)c(S(=O)(=O)Nc3ccc(Cl)cc3)c2)s1 | i | i | i | i | 0.25 | -6 | nt | nt | nt | nt | nt | nt
S=C(N/N=C/c1ccc2ncccc2c1)Nc1ccccc1 | i | i | i | i | 6.5* | -8 | 0.017 | 0.021* | 0.029 | 0.011* | 0.019 | 0.014*
Cc1ccc2nc(N3CCN(Cc4ccc(F)cc4)C3=O)c(C)cc2c1 | i | i | i | i | nt | -11 | 0.016 | 0.0051 | 0.024* | 0.007 | 0.013 | 0.0099
CCCCOC(=O)C1=C(C)NC2=C(C(=O)CCC2)C1c1cc(OC)ccc1OC (stereo not drawn) | i | i | i | i | 7.5* | -9 | 0.0071 | 0.0056 | 0.029 | 0.0065 | 0.019 | 0.0092
COc1ccc(N2C(=S)N=C(Nc3ccccc3)C23CCCCC3)cc1 | i | i | i | i | 23* | -7 | ? | 0.026* | 0.033 | 0.014* | 0.029* | 0.012*
S=c1[nH]c2ccc3ccccc3c2[nH]1 | i | i | i | i | -0.94 | -9 | nt | nt | nt | nt | nt | nt
